According to ChEMBL document CHEMBL5696444 (Nat Commun, 2017):
Calls of active or inactive are those of the source. The calls are words filed in the database; no cut-off is given here.

What was measured:
[1] = biological target: Tyrosine-protein kinase JAK1 (Homo sapiens) (UniProt P23458); test: Inhibition of JAK1 (unknown origin) at 100 nM in the presence of ATP by Kinome scan method relative to control
[2] = biological target: Ribosomal protein S6 kinase beta-1 (Homo sapiens) (UniProt P23443); test: Inhibition of RPS6KB1 (unknown origin) at 100 nM in the presence of ATP by Kinome scan method relative to control
[3] = biological target: Dual specificity mitogen-activated protein kinase kinase 2 (Homo sapiens) (UniProt P36507); test: Inhibition of MAP2K2 (unknown origin) at 100 nM in the presence of ATP by Kinome scan method relative to control
[4] = Stability of compound in tissue culture medium assessed as remaining parent compound at 5.38 uM incubated for 24 hrs; assay type: physicochemical; settings: read-out: Stability
[5] = test system: HCT-116; test: Induction of cell cycle arrest in human HCT-116 cells assessed as G2/M phase at 5 uM incubated for 24 hrs by flow cytometry analysis (Rvb=17.9%); assay type: functional
[6] = biological target: Dual specificity protein kinase CLK1 (Homo sapiens) (UniProt P49759); test: Inhibition of CLK (unknown origin) in human HCT-116 cells assessed as induction in alternative splicing effect in RBM25-PSEN1 level incubated for 6 hrs by RT-PCR analysis; assay type: cell-based; settings: dose 0.2-5 µM
Chain of Dual specificity protein kinase CLK1 (Homo sapiens) (P49759 whole entry, looked up, canonical isoform): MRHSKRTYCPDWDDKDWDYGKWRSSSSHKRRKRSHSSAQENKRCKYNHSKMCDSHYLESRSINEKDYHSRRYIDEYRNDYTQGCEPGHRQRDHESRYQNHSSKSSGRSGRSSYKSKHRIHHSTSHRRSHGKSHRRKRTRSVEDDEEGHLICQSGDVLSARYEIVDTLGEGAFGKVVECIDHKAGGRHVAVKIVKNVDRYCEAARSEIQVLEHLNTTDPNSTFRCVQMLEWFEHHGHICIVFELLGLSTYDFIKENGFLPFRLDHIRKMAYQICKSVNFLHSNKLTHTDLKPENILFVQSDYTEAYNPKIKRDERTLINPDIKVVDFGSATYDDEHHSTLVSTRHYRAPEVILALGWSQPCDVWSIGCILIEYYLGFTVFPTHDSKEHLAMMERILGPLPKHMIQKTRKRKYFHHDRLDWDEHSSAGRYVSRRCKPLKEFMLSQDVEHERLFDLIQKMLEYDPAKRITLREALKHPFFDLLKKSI
Method in brief: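 Cells exposed to graded T3 concentrations for 6 h (chosen to avoid cytotoxicity), with a DMSO vehicle control. Total RNA was reverse-transcribed with oligo-dT primers. Targeted splice or conjoined-gene products were quantified by real-time qPCR or by targeted next-generation sequencing. Conjoined-gene isoform expression was normalized to a sequenced housekeeping gene.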

[7] = biological target: Ephrin type-A receptor 2 (Homo sapiens) (UniProt P29317); test: Inhibition of EPHA2 (unknown origin) at 100 nM in the presence of ATP by Kinome scan method relative to control
Chain of Ephrin type-A receptor 2 (Homo sapiens) (P29317 whole entry): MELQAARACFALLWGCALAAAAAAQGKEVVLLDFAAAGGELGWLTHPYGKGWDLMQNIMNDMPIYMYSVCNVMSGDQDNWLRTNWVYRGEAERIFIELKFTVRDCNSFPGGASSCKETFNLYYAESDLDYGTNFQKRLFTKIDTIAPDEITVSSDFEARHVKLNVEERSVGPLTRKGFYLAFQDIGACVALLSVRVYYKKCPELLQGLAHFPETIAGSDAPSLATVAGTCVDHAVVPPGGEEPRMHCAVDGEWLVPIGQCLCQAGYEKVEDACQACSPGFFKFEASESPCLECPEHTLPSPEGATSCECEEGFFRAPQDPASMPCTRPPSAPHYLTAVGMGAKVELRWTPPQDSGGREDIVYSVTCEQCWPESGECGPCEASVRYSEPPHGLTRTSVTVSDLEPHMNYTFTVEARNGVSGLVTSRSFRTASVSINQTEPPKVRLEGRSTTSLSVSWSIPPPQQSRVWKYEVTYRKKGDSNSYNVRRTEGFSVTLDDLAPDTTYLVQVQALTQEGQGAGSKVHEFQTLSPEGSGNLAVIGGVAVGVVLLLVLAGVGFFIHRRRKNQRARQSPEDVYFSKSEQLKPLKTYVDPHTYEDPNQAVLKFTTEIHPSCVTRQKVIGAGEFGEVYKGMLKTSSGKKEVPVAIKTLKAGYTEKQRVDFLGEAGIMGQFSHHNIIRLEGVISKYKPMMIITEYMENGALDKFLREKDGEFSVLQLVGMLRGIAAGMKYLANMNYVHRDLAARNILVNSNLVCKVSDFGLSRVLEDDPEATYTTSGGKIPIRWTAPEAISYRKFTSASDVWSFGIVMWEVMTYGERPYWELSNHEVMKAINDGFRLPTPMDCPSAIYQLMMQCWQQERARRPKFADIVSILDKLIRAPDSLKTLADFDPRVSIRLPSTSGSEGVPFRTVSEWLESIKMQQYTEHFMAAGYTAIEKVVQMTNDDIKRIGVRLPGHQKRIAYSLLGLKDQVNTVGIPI

[8] = biological target: Homeodomain-interacting protein kinase 1 (Homo sapiens) (UniProt Q86Z02); test: Inhibition of HIPK1 (unknown origin) at 1000 nM in the presence of ATP by Kinome scan method relative to control
Chain of Homeodomain-interacting protein kinase 1 (Homo sapiens) (Q86Z02 whole entry, looked up): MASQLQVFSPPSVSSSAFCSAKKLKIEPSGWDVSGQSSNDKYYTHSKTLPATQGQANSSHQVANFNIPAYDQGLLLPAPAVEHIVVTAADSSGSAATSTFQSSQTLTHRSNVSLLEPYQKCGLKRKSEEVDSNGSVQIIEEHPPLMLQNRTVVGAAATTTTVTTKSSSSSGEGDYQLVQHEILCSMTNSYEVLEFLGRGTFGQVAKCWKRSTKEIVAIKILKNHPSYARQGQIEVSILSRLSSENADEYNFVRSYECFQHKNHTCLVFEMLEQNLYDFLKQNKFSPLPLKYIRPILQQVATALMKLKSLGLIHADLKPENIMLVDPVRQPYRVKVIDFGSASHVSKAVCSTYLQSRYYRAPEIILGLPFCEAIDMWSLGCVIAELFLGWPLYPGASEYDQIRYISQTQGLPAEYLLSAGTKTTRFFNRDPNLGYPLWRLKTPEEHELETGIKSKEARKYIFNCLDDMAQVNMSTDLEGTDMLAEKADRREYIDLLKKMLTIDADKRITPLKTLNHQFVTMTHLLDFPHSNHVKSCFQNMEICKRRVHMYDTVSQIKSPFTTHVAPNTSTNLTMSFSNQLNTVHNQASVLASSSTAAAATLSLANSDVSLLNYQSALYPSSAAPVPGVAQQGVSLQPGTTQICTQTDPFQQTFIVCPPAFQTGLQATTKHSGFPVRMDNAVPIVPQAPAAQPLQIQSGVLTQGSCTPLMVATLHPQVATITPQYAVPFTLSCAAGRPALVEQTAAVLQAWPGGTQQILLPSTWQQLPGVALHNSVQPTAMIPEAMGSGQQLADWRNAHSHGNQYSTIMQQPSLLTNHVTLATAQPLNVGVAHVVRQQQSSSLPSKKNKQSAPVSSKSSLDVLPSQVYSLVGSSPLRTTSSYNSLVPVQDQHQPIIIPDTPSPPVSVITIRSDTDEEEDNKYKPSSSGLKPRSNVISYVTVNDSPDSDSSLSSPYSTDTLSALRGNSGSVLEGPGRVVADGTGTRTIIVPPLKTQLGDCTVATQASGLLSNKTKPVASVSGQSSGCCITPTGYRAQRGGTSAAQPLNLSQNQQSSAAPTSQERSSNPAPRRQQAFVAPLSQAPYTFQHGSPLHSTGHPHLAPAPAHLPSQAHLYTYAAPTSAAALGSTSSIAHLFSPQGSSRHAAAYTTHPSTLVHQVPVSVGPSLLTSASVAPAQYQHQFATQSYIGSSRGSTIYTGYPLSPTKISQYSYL

[9] = biological target: Angiopoietin-1 receptor (Homo sapiens) (UniProt Q02763); test: Inhibition of TEK (unknown origin) at 100 nM in the presence of ATP by Kinome scan method relative to control
[10] = biological target: Cyclin-dependent kinase 5/CDK5 activator 1 (Homo sapiens) (UniProt Q00535+Q15078); test: Inhibition of CDK5/p25 (unknown origin) at 100 nM in the presence of ATP by Kinome scan method relative to control; assay type: protein-complex assay
[11] = test system: HCT-116; test: Induction of apoptosis in human HCT-116 cells assessed as viable cells at 0.1 uM incubated for > 6 hrs by annexin V/PI staining based analysis (Rvb=90.04%); assay type: functional; settings: read-out: Activity
[12] = biological target: Casein kinase I isoform alpha (Homo sapiens) (UniProt P48729); test: Inhibition of CSNK1A1 (unknown origin) at 1000 nM in the presence of ATP by Kinome scan method relative to control
[13] = biological target: Serine/threonine-protein kinase PLK1 (Homo sapiens) (UniProt P53350); test: Inhibition of PLK1 (unknown origin) at 100 nM in the presence of ATP by Kinome scan method relative to control
Chain of Serine/threonine-protein kinase PLK1 (Homo sapiens) (P53350 whole entry): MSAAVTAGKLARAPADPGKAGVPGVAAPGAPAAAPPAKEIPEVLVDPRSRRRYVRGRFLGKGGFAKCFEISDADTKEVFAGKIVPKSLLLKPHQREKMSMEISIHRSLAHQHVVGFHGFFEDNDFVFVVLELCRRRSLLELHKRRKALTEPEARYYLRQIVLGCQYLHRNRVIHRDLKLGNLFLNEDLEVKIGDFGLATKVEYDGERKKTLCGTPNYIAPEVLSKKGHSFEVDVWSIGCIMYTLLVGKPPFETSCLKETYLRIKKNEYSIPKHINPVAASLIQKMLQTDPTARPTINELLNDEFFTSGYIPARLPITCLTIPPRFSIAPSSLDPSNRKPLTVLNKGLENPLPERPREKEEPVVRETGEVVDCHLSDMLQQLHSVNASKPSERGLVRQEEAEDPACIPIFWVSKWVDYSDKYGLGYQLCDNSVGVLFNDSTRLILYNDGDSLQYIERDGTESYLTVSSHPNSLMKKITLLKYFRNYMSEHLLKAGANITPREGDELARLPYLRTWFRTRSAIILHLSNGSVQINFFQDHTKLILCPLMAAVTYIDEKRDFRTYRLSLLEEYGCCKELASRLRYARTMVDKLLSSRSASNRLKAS

[14] = biological target: Dual specificity tyrosine-phosphorylation-regulated kinase 1B (Homo sapiens, UniProt Q9Y463); test: Inhibition of DYRK1B (unknown origin) using ULight-MBP peptide as substrate incubated for 10 mins in presence of ATP incubated for 45 mins by LANCE Ultra kinase assay
[15] = test system: HCT-116; test: Induction of cell cycle arrest in human HCT-116 cells assessed as sub G0/G1 phase at 0.1 uM incubated for 24 hrs by flow cytometry analysis (Rvb=2.5%); assay type: functional
[16] = biological target: Dual specificity protein kinase CLK1 (Homo sapiens) (UniProt P49759); test: Inhibition of CLK (unknown origin) in human MDA-MB-468 cells assessed as SRSF1 phosphorylation level incubated for 3 hrs by immunoblot analysis; assay type: cell-based
[17] = biological target: Dual specificity protein kinase CLK1 (Homo sapiens) (UniProt P49759); test: Inhibition of CLK (unknown origin) in human MDA-MB-468 cells assessed as SRSF6 phosphorylation level incubated for 3 hrs by immunoblot analysis; assay type: cell-based
[18] = biological target: Tyrosine-protein kinase JAK2 (Homo sapiens) (UniProt O60674); test: Inhibition of JAK2 (unknown origin) at 100 nM in the presence of ATP by Kinome scan method relative to control
[19] = biological target: Ephrin type-A receptor 1 (Homo sapiens) (UniProt P21709); test: Inhibition of EPHA1 (unknown origin) at 1000 nM in the presence of ATP by Kinome scan method relative to control
[20] = biological target: Mitogen-activated protein kinase 1 (Homo sapiens) (UniProt P28482); test: Inhibition of MAPK1 (unknown origin) at 100 nM in the presence of ATP by Kinome scan method relative to control
[21] = biological target: Mitogen-activated protein kinase 9 (Homo sapiens) (UniProt P45984); test: Inhibition of MAPK9 (unknown origin) at 100 nM in the presence of ATP by Kinome scan method relative to control
Chain of Mitogen-activated protein kinase 9 (Homo sapiens) (P45984 whole entry, looked up): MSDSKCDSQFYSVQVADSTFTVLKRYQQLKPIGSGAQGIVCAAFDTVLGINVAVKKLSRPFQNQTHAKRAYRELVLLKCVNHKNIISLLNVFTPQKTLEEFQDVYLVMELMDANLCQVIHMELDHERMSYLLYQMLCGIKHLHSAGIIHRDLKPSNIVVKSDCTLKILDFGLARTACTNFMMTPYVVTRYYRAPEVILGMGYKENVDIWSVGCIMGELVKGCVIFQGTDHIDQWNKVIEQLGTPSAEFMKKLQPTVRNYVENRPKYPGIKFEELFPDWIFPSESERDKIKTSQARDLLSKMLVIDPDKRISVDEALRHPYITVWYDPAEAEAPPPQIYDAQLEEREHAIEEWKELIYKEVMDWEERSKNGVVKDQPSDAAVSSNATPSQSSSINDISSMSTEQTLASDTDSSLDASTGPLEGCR

[22] = test system: HCT-116; test: Induction of cell cycle arrest in human HCT-116 cells assessed as sub G0/G1 phase at 0.5 uM incubated for 24 hrs by flow cytometry analysis (Rvb=2.5%); assay type: functional
[23] = biological target: Focal adhesion kinase 1 (Homo sapiens) (UniProt Q05397); test: Inhibition of PTK2 (unknown origin) at 100 nM in the presence of ATP by Kinome scan method relative to control
Chain of Focal adhesion kinase 1 (Homo sapiens) (Q05397 2-1052 limits assumed): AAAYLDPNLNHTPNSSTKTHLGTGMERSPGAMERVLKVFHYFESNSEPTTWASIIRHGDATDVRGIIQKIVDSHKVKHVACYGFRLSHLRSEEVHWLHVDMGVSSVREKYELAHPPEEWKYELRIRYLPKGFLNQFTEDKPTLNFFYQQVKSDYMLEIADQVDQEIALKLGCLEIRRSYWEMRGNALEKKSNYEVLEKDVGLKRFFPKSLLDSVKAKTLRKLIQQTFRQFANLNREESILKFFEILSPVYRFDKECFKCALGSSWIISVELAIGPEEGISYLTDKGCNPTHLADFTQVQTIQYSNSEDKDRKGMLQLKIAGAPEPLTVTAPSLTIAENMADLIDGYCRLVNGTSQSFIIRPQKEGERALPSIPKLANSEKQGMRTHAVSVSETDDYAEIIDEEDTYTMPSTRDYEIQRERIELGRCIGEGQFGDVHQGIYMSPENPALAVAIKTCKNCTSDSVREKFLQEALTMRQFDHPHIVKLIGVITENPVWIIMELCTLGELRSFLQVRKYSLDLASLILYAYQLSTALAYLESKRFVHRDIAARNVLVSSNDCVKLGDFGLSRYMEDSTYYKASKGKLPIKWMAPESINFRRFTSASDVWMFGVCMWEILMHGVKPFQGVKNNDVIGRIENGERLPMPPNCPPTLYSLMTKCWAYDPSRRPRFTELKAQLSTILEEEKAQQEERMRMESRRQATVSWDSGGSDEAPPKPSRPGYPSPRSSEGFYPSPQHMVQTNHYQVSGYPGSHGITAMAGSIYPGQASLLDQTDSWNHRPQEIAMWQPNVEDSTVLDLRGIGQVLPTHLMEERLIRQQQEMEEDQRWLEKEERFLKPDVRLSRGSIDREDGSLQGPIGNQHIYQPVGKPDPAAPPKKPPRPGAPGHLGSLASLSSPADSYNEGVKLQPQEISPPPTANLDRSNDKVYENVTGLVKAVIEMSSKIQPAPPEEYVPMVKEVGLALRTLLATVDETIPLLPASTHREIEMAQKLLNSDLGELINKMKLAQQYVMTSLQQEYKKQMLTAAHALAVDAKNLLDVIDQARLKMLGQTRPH

[24] = test system: HCT-116; test: Induction of cell cycle arrest in human HCT-116 cells assessed as S phase at 1 uM incubated for 24 hrs by flow cytometry analysis (Rvb=46.4%); assay type: functional
[25] = test system: HCT-116; test: Induction of cell cycle arrest in human HCT-116 cells assessed as sub G0/G1 phase at 0.5 uM incubated for 6 hrs by flow cytometry analysis (Rvb=1.6%); assay type: functional
[26] = test system: HCT-116; test: Induction of apoptosis in human HCT-116 cells assessed as viable cells at 1 uM incubated for > 6 hrs by annexin V/PI staining based analysis (Rvb=90.04%); assay type: functional; settings: read-out: Activity
[27] = biological target: Protein kinase C alpha type (Homo sapiens) (UniProt P17252); test: Inhibition of PRKCA (unknown origin) at 1000 nM in the presence of ATP by Kinome scan method relative to control
[28] = biological target: SRSF protein kinase 1 (Homo sapiens) (UniProt Q96SB4); test: Inhibition of SRPK1 (unknown origin) at 1110 nM in the presence of ATP by Kinome scan method relative to control; settings: time > 6.0 hrs
[29] = test system: HCT-116; test: Induction of cell cycle arrest in human HCT-116 cells assessed as G0/G1 phase at 0.5 uM incubated for 24 hrs by flow cytometry analysis (Rvb=35.7%); assay type: functional
[30] = test system: HCT-116; test: Induction of cell cycle arrest in human HCT-116 cells assessed as S phase at 0.1 uM incubated for 6 hrs by flow cytometry analysis (Rvb=39.3%); assay type: functional
[31] = Stability of compound in tissue culture medium assessed as remaining parent compound at 5.44 uM incubated for 6 hrs; assay type: physicochemical; settings: read-out: Stability
[32] = biological target: Protein kinase C theta type (Homo sapiens) (UniProt Q04759); test: Inhibition of PRKCQ (unknown origin) at 1000 nM in the presence of ATP by Kinome scan method relative to control

`CN1CCN(C(=O)C(C)(C)c2ccc(C(=O)Nc3cn4cc(-c5ccncc5)ccc4n3)cc2)CC1` [T3-CLK] gave an inhibition [1] of 11%, an inhibition [2] of 2% and an inhibition [3] of 17%. The remaining at 24 h, 5.38 µM [4] was 98.8%, the Activity [5] was 41.2% and the inhibition [6] was “Dose-Dependent Effect”. It also gave an inhibition [7] of -4%, an inhibition [8] of 3% and an inhibition [9] of 0%. It also gave an inhibition [10] of 2%, a viability at 0.1 µM [11] of 87.8% and an inhibition [12] of -3%. The inhibition [13] was 8%, the IC50 [14] was 230 nM and the Activity [15] was 2.8%. For the same compound, the inhibition [16] was “Active”, the inhibition [17] was “Active” and the inhibition [18] was -7%. For the same compound, the inhibition [19] was -1%, the inhibition [20] was 3% and the inhibition [21] was 3%. It also gave an Activity [22] of 13.1%, an inhibition [23] of -9% and an Activity [24] of 46.7%. The Activity [25] was 1.6%, the viability at 1 µM [26] was 88.4% and the inhibition [27] was 4%. The inhibition [28] was -3%, the Activity [29] was 11.4% and the Activity [30] was 45.5%. It also gave a remaining at 6 h, 5.44 µM [31] of 98.9% and an inhibition [32] of 4%.
